Measurements as given in ChEMBL document CHEMBL3817785, “Synthetic sulfoglycolipids targeting the serine-threonine protein kinase Akt” (Bioorg Med Chem, 2016).
Calls of active or inactive are those of the source. No cut-off for these calls is given here.

How the values were obtained:
[1] = target: T1, RAC-alpha serine/threonine-protein kinase (Homo sapiens, UniProt P31749); assay: Inhibition of human Akt1 PH domain using AKTide-2T as substrate at 100 uM by ELISA
Summary of the method: (§1)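 Kit ELISA: wells precoated with AKTide-2T; constitutively active human Akt1 (25 m units/well) plus compound in kinase buffer (100 µM final, or 1–250 µM for concentration-response), Mg2+/ATP added. Phospho-substrate detected by HRP anti-phospho-AKTide-2T antibody with TMB, A450.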

[2] = target: RAC-alpha serine/threonine-protein kinase (Mus musculus) (UniProt P31750); assay: Inhibition of Akt phosphorylation in mouse NIH/3T3-K-RAS cells at 100 uM pretreated for 1 hr by Western blot analysis; type: cell-based
Summary of the method: (§2)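 K-ras-transformed NIH 3T3 cells (DMEM, 10% NBCS, 37 °C) plated at 3 x 10⁵ cells/mL, starved 16 h in 0.5% serum, pretreated 1 h with compound at 100 µM or DMSO, then stimulated with 10% serum for 30 min. Lysates (15 µg) on 8% SDS-PAGE, probed for phospho-Akt Ser473, reprobed for total Akt, actin loading control; ECL; densitometry from three experiments.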

[3] = target: RAC-alpha serine/threonine-protein kinase (Mus musculus) (UniProt P31750); assay: Inhibition of serum-stimulated Akt phosphorylation in mouse NIH/3T3-K-RAS cells at 100 uM pretreated for 1 hr followed by serum addition for 30 mins by Western blot analysis; type: cell-based; summary of the method: as §2
[4] = test system: TPC1; assay: Antiproliferative activity against human TPC1 cells harboring RET/PTC-1 rearrangement assessed as cell growth inhibition after 72 hrs by coulter counter method; type: functional, cell-based
Summary of the method: (§3)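 Cells seeded in complete medium in 12-well plates: Nim-1 at 5000 cells/cm² and TPC-1 at 3000 cells/cm², both in DMEM + 10% FBS; K1 at 4000 cells/cm² in DMEM:Ham's F12:MCDB 105 (2:1:1) + 20% serum; 37 °C, 5% CO2. Next day, exposed to increasing concentrations or DMSO (0.5% final) for 72 h. Cells trypsinized and Coulter-counted; survival as % of untreated, duplicates; IC50 = 50% growth inhibition.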

[5] = test system: K1; assay: (§4) Antiproliferative activity against human K1 cells expressing BRAF V600E/PI3K E542K mutants assessed as cell growth inhibition after 72 hrs by coulter counter method; type: functional, cell-based; summary of the method: as §3
[6] = species: Homo sapiens; assay: (§5) Antiproliferative activity against PTEN-deficient human Nim1 cells expressing BRAF V600E mutant assessed as cell growth inhibition after 72 hrs by coulter counter method; type: functional; summary of the method: as §3
[7] = test system: IGROV-1; assay: (§6) Antiproliferative activity against human IGROV1 cells assessed as cell growth inhibition after 24 hrs by coulter counter method; type: functional, cell-based
Summary of the method: (§7)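 Seeded at 5000 cells/cm² in complete RPMI (10% serum), 37 °C, 5% CO2; next day serum-starved and drug-treated for 24 h, then complete medium restored for a further 48 h. Cells trypsinized and counted by Coulter counter 72 h after treatment start; survival vs untreated; IC50 = concentration inhibiting proliferation by 50%; duplicates, two independent experiments, mean ± SEM.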

[8] = target: T1, RAC-alpha serine/threonine-protein kinase; assay: Inhibition of human Akt1 PH domain using AKTide-2T as substrate by ELISA; summary of the method: as §1
[9] = test system: TPC1; assay: Antiproliferative activity against human TPC1 cells harboring RET/PTC-1 rearrangement assessed as cell growth inhibition at 50 uM after 72 hrs by coulter counter method relative to control; type: functional; conditions: TPC1, 72 h, read-out: GI
Summary of the method: (§8)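 Cells plated in complete medium (TPC-1 3000 cells/cm², DMEM + 10% FBS; K1 4000 cells/cm², DMEM:Ham's F12:MCDB 105 2:1:1 + 20% serum), 37 °C, 5% CO2. Next day exposed to drug or DMSO (0.5% final) for 72 h; trypsinized, Coulter counted; % survival vs untreated; duplicates, two independent experiments, mean ± SEM; Student's two-tailed t test.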

[10] = Antiproliferative activity against human K1 cells expressing BRAF V600E/PI3K E542K mutants assessed as cell growth inhibition at 50 uM after 72 hrs by coulter counter method relative to control; type: functional; conditions: K1, 72 h, read-out: GI; summary of the method: as §8
[11] = test system: K1; assay: Cytotoxicity against human K1 cells expressing BRAF V600E/PI3K E542K mutants assessed as vacuolated and granulated cytoplasm at 50 uM after 72 hrs by coulter counter method; type: functional, cell-based
[12] = as §6; type: functional, cell-based; conditions: IGROV-1, 24 h; summary of the method: as §7
[13] = target: T1, RAC-alpha serine/threonine-protein kinase; assay: Inhibition of Akt in human IGROV1 cells assessed as reduction in GSK3alpha phosphorylation at Ser21 at 3 uM after 24 hrs by Western blot analysis; type: cell-based; conditions: IGROV-1
Summary of the method: (§9)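 Seeded in complete RPMI; 24 h later serum-starved and exposed to drug or vehicle for 24 h; total protein extracted and immunoblotted for serine-phosphorylated GSK-3α, GSK-3β and BAD.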

[14] = target: T1, RAC-alpha serine/threonine-protein kinase; assay: Inhibition of Akt in human IGROV1 cells assessed as reduction in GSK3beta phosphorylation at Ser9 at 3 uM after 24 hrs by Western blot analysis; type: cell-based; conditions: IGROV-1; summary of the method: as §9
[15] = target: T1, RAC-alpha serine/threonine-protein kinase; assay: Inhibition of Akt in human IGROV1 cells assessed as reduction in BAD phosphorylation at Ser136 at 3 uM after 24 hrs by Western blot analysis; type: cell-based; conditions: IGROV-1; summary of the method: as §9
[16] = as §4; type: functional, cell-based; conditions: K1, 72 h; summary of the method: as §3
[17] = as §5; type: functional; summary of the method: as §3
[18] = target: T1, RAC-alpha serine/threonine-protein kinase; conditions: 1 uM
[19] = target: T1, RAC-alpha serine/threonine-protein kinase; conditions: IGROV-1, 3 to 10 uM
[20] = target: T1, RAC-alpha serine/threonine-protein kinase; conditions: IGROV-1, 3 to 10 uM; remark: listed apart in the source
[21] = target: T1, RAC-alpha serine/threonine-protein kinase; conditions: IGROV-1, 3 to 10 uM; remark: listed apart in the source

T1 sequence (P31749 whole entry, the tested form may be a part): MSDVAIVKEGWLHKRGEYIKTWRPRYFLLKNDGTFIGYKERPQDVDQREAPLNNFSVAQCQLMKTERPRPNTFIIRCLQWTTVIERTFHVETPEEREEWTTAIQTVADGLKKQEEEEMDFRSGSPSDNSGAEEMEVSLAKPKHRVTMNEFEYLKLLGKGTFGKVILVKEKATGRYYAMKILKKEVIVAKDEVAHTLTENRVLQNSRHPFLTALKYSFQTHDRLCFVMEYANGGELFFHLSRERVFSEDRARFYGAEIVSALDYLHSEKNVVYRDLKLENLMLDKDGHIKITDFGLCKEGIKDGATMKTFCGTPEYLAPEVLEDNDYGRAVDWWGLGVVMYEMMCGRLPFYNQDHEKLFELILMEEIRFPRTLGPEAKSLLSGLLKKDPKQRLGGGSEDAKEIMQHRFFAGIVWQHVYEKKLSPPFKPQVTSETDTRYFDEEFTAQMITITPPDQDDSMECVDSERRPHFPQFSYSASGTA
Sequence of RAC-alpha serine/threonine-protein kinase (Mus musculus) (P31750 whole entry): as the sequence (P31749 whole entry, the tested form may be a part) above, with S2N, A50S, T100A, K112R, E117T, K389T, G410N, H415D counted along it

For CCCCCCCCCCCC(=O)OCC(COC(=O)CCCCCCCCCCC)O[C@@H]1O[C@H](CO)[C@@H](O)[C@H](O)[C@H]1O, the inhibition [1] was 7%.

With CCCCCCCCO[C@@H]1O[C@H](CN)[C@@H](O)[C@H](O)[C@H]1O the inhibition [1] was 6%, the inhibition [2] was “inactive” and the inhibition [3] was “inactive”. The “growth inhibition (GI)” value [4] was “inactive”, the “growth inhibition (GI)” value [5] was “inactive” and the “growth inhibition (GI)” value [6] was “inactive”. For the same molecule, the “growth inhibition (GI)” value [7] was “inactive”.

CCCCCCCCCCCC(=O)OCC(COC(=O)CCCCCCCCCCC)O[C@@H]1O[C@H](CS(=O)(=O)O)[C@@H](O)[C@H](O)[C@H]1O showed an inhibition [1] of 77%.

In the case of CCCCCC(=O)OCC(CO)O[C@@H]1O[C@H](CS(=O)(=O)O)[C@@H](O)[C@H](O)[C@H]1O (some centres not stated), the inhibition [1] is reported as 18%.

For CCCCCCCCCCCCCCCCCC(=O)OCC(CO)O[C@@H]1O[C@H](CS(=O)(=O)O)[C@@H](O)[C@H](O)[C@H]1O (some centres not stated), the inhibition [1] was 86%, the IC50 [8] was 31.3 µM and the inhibition [8] was “Dose-dependent effect”. The inhibition [2] was “Active”, the inhibition [3] was 40% and the “growth inhibition (GI)” value [4] was “Dose-dependent effect”. The inhibition of growth at 50 µM [9] was 30%, the inhibition of growth at 50 µM [10] was 30% and the “growth inhibition (GI)” value [5] was “Dose-dependent effect”. For the same molecule, the “growth inhibition (GI)” value [6] was “Dose-dependent effect”, the Activity [11] was “Active” and the IC50 [12] was 2 µM. For the same molecule, the inhibition [13] was “Active”, the inhibition [14] was “Active” and the inhibition [15] was “Active”.

For CCCCCCCCCCCC(=O)OCC(CO)O[C@@H]1O[C@H](CS(=O)(=O)O)[C@@H](O)[C@H](O)[C@H]1O (some centres not stated), the inhibition [1] was 31%.

For O=c1[nH]c2ccccc2n1C1CCN(Cc2ccc(-c3nc4cc5nc[nH]c5cc4nc3-c3ccccc3)cc2)CC1, the IC50 ([4]; TPC1, 72 h) was 11 µM, the IC50 [16] was 10 µM and the IC50 [17] was 3 µM. For the same molecule, the IC50 [12] was 0.3 µM.

With CCCCCCCCO[C@@H]1O[C@H](CS(=O)(=O)O)[C@@H](O)[C@H](O)[C@H]1O the inhibition [1] was 14%, the inhibition [2] was “inactive” and the inhibition [3] was “inactive”. For the same molecule, the “growth inhibition (GI)” value [4] was “inactive”, the “growth inhibition (GI)” value [5] was “inactive” and the “growth inhibition (GI)” value [6] was “inactive”. For the same molecule, the “growth inhibition (GI)” value [7] was “inactive”.

CCCCCCCCCCCCCCCCCCOP(=O)([O-])OC1CC[N+](C)(C)CC1 [PERIFOSINE] gave an IC50 [8] of 43.3 µM.

With CN[C@@H]1C[C@H]2O[C@@](C)([C@@H]1OC)n1c3ccccc3c3c4c(c5c6ccccc6n2c5c31)C(=O)NC4 the inhibition [18] was “Active”.

With O=c1[nH]c2ccccc2n1C1CCN(Cc2ccc(-c3nc4cc5[nH]cnc5cc4nc3-c3ccccc3)cc2)CC1 the inhibition [1] was 89%, the inhibition [19] was “Active” and the inhibition [20] was “Active”. For the same molecule, the inhibition [21] was “Active”.

O=S(=O)(O)C[C@H]1O[C@@H](OC(CO)CO)[C@H](O)[C@@H](O)[C@@H]1O showed an inhibition [1] of 13%.

CO[C@@H]1O[C@H](CS(=O)(=O)O)[C@@H](O)[C@H](O)[C@H]1O showed an inhibition [1] of 28%.

CCCCCC(=O)OCC(COC(=O)CCCCC)O[C@@H]1O[C@H](CS(=O)(=O)O)[C@@H](O)[C@H](O)[C@H]1O showed an inhibition [1] of 13%.

In the case of CCCCCCCCCCCCOS(=O)(=O)[O-].[Na+], the inhibition [1] is reported as “inactive”.
